This experiment has as its system Shc1 phosphorylated at Tyr239 and Tyr240 in MCF10A cells. The experiment can be described thus: Immunoblot of dual Shc1 phosphorylation in MCF10A cells. Format: cell-based. The following applies: 1ng/mL EGF, 3 min. Put shortly: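 MCF10A cells (STR-authenticated, mycoplasma-free) were kept in HuMEC medium and held 16 h in growth-factor-free medium before pretreatment with test compound and EGF stimulation. Cells were lysed in RIPA buffer containing protease and phosphatase inhibitors. Lysates were separated by SDS-PAGE, transferred to nitrocellulose and immunoblotted with phospho-Shc and total Shc antibodies.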
A general note: A western blot detects proteins with antibodies after separation by electrophoresis.

B1: EGF: EGF, used at 1ng/mL to stimulate MCF10A cells (protein, UniProt P01133 23-1207, looked up)
Pro-epidermal growth factor: PQHWSCPEGTLAGNGNSTCVGPAPFLIFSHGNSIFRIDTEGTNYEQLVVDAGVSVIMDFHYNEKRIYWVDLERQLLQRVFLNGSRQERVCNIEKNVSGMAINWINEEVIWSNQQEGIITVTDMKGNNSHILLSALKYPANVAVDPVERFIFWSSEVAGSLYRADLDGVGVKALLETSEKITAVSLDVLDKRLFWIQYNREGSNSLICSCDYDGGSVHISKHPTQHNLFAMSLFGDRIFYSTWKMKTIWIANKHTGKDMVRINLHSSFVPLGELKVVHPLAQPKAEDDTWEPEQKLCKLRKGNCSSTVCGQDLQSHLCMCAEGYALSRDRKYCEDVNECAFWNHGCTLGCKNTPGSYYCTCPVGFVLLPDGKRCHQLVSCPRNVSECSHDCVLTSEGPLCFCPEGSVLERDGKTCSGCSSPDNGGCSQLCVPLSPVSWECDCFPGYDLQLDEKSCAASGPQPFLLFANSQDIRHMHFDGTDYGTLLSQQMGMVYALDHDPVENKIYFAHTALKWIERANMDGSQRERLIEEGVDVPEGLAVDWIGRRFYWTDRGKSLIGRSDLNGKRSKIITKENISQPRGIAVHPMAKRLFWTDTGINPRIESSSLQGLGRLVIASSDLIWPSGITIDFLTDKLYWCDAKQSVIEMANLDGSKRRRLTQNDVGHPFAVAVFEDYVWFSDWAMPSVMRVNKRTGKDRVRLQGSMLKPSSLVVVHPLAKPGADPCLYQNGGCEHICKKRLGTAWCSCREGFMKASDGKTCLALDGHQLLAGGEVDLKNQVTPLDILSKTRVSEDNITESQHMLVAEIMVSDQDDCAPVGCSMYARCISEGEDATCQCLKGFAGDGKLCSDIDECEMGVPVCPPASSKCINTEGGYVCRCSEGYQGDGIHCLDIDECQLGEHSCGENASCTNTEGGYTCMCAGRLSEPGLICPDSTPPPHLREDDHHYSVRNSDSECPLSHDGYCLHDGVCMYIEALDKYACNCVVGYIGERCQYRDLKWWELRHAGHGQQQKVIVVAVCVVVLVMLLLLSLWGAHYYRTQKLLSKNPKNPYEESSRDVRSRRPADTEDGMSSCPQPWFVVIKEHQDLKNGGQPVAGEDGQAADGSMQPTSWRQEPQLCGMGTEQGCWIPVSSDKGSCPQVMERSFHMPSYGTQTLEGGVEKPHSLLSANPLWQQRALDPPHQMELTQ
modifications: Pro-epidermal growth factor
Turning to B1, the “EGF-stimulated phosphorylation of Shc1 at both Tyr239 and Tyr240” value was “significant phosphorylation of both Tyr239 and Tyr240 was detected”.

Source of the values: PMC4824005 (Nature structural & molecular biology, 2015).
